Reference: ChEMBL document CHEMBL1121665, “Synthesis and antiallergy activity of 4-oxo-4H-pyrido[1,2-a]thieno[2,3-d]pyrimidines” (1981)
The source made the active and inactive calls. No cut-off for these calls is given here.

Assays:
[1] = test system: Rattus norvegicus; assay: Antiallergic activity in the rat passive cutaneous anaphylaxis at dose 5 mg/kg after ip; format: functional; conditions: route intraperitoneal
Outline: (§1)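 Rats were immunized with ovalbumin 1 mg im plus about 10^10 Bordetella pertussis organisms (as pertussis vaccine) ip. Drug was suspended in 1% gum tragacanth/saline and given orally or ip 10–15 min before iv challenge with ovalbumin 1 mg plus 0.25% Evans blue. Wheal diameter was read 30 min later; n=5 per group; Student's t test.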

[2] = test system: Rattus norvegicus; assay: Compound was tested for antiallergic activity in the rat passive cutaneous anaphylaxis at dose 5 mg/kg after po; format: functional; outline: as §1
[3] = test system: Rattus norvegicus; assay: Compound was tested for antiallergic activity in the rat passive cutaneous anaphylaxis at dose 0.5 mg/kg after po; format: functional; outline: as §1
[4] = test system: Rattus norvegicus; assay: Compound was tested for antiallergic activity in the rat passive cutaneous anaphylaxis at dose 0.1 mg/kg after intravenous administration; format: functional
Outline: (§2)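 Ovalbumin/pertussis-immunized rat antiserum was titrated intradermally on the back 48 h before challenge. Compound was given iv, dissolved directly in the challenge solution (ovalbumin 1 mg in 1 mL saline, 0.25% Evans blue), with slight molar excess NaHCO3 if needed. Wheal diameter was measured 30 min later. Percent inhibition was taken at the highest antiserum level versus control, corrected for the extrapolated base value; groups of five.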

[5] = test system: Rattus norvegicus; assay: Compound was tested for antiallergic activity in the rat passive cutaneous anaphylaxis at dose 1 mg/kg after po; format: functional; outline: as §1
[6] = test system: Rattus norvegicus; assay: Compound was tested for antiallergic activity in the rat passive cutaneous anaphylaxis at dose 5 mg/kg after po; No significant activity; format: functional, organism-based; parameters: dose 5 mg/kg; outline: as §1
[7] = test system: Rattus norvegicus; assay: Compound was tested for antiallergic activity in the rat passive cutaneous anaphylaxis at dose 5 mg/kg after ip; No significant activity; format: functional, organism-based; parameters: dose 5 mg/kg; outline: as §1
[8] = test system: Rattus norvegicus; assay: Compound was tested for antiallergic activity in the rat passive cutaneous anaphylaxis at dose 1-2 mg/kg after iv administration; Inactive; format: functional, organism-based
[9] = test system: Rattus norvegicus; assay: Compound was tested for antiallergic activity in the rat passive cutaneous anaphylaxis, after intravenous administration; format: functional; conditions: read-out: ID50 (the source's name); outline: as §2
[10] = test system: Rattus norvegicus; assay: Compound was tested for antiallergic activity in the rat passive cutaneous anaphylaxis, after peroral administration; format: functional; conditions: po, read-out: ID50 (the source's name); outline: as §1

Compound | inhibition in vivo at 5 mg/kg [1] | inhibition [6] | also measured
CC(C)c1cc2c(=O)n3cc(C(N)=O)ccc3nc2s1 | 100% | – | –
CC(C)c1cc2c(=O)n3cc(C(=O)Nc4nn[nH]n4)ccc3nc2s1 | 30% | – | –
CCc1cc2c(=O)n3cc(C(=O)OC)ccc3nc2s1 | 100% | – | inhibition in vivo at 5 mg/kg [2]: 75%
CCc1cc2c(=O)n3cc(C(=O)O)ccc3nc2s1 | 100% | – | inhibition in vivo at 0.5 mg/kg [3]: 69%; inhibition in vivo at 0.1 mg/kg [4]: 33%
CCCc1cc2c(=O)n3cc(C(=O)O)ccc3nc2s1 | 68% | – | inhibition in vivo at 1 mg/kg [5]: 18%
Cc1sc2nc3ccc(C(=O)O)cn3c(=O)c2c1C | 28% | No significant activity | –
CC(C)c1cc2c(=O)n3cc(-c4nnn[nH]4)ccc3nc2s1 | 28% | – | –
CCOC(=O)c1sc2nc3ccc(C(=O)OC)cn3c(=O)c2c1C | – | – | inhibition [7]: No significant activity
CCCc1cc2c(=O)n3cc(-c4nnn[nH]4)ccc3nc2s1 | 100% | – | inhibition in vivo at 5 mg/kg [2]: 67%
Cc1sc2nc3ccc(C#N)cn3c(=O)c2c1C | 14% | – | –
CC(C)c1cc2c(=O)n3cc(C(=O)O)ccc3nc2s1 | 100% | – | –
CCc1cc2c(=O)n3cc(C(=O)Nc4nn[nH]n4)ccc3nc2s1 | 62% | No significant activity | –
Cc1cc2c(=O)n3cc(C(=O)O)ccc3nc2s1 | 100% | – | inhibition in vivo at 5 mg/kg [2]: 62%
CCc1cc2c(=O)n3cc(C(N)=O)ccc3nc2s1 | 46% | No significant activity | –
Cc1sc2nc3ccc(-c4nnn[nH]4)cn3c(=O)c2c1C | 30% | – | inhibition in vivo at 5 mg/kg [2]: 21%
Cc1cc2c(=O)n3cc(C(N)=O)ccc3nc2s1 | 100% | – | inhibition in vivo at 5 mg/kg [2]: 38%
CCCCc1cc2c(=O)n3cc(C(=O)Nc4nn[nH]n4)ccc3nc2s1 | 18% | – | –

Compound | inhibition in vivo at 5 mg/kg [1] | inhibition [6] | also measured
CCCCc1cc2c(=O)n3cc(-c4nnn[nH]4)ccc3nc2s1 | 26% | – | –
O=C(O)c1cc(=O)c2c(OCC(O)COc3cccc4oc(C(=O)O)cc(=O)c34)cccc2o1 | – | – | ID50 [8]: inactive
CCOC(=O)c1ccc2nc3sc(C(C)C)cc3c(=O)n2c1 | 63% | – | –
O=C(O)c1ccc2nc3sc(-c4ccccc4)cc3c(=O)n2c1 | 17% | – | inhibition in vivo at 5 mg/kg [2]: 17%
Cc1sc2nc3ccc(C(=O)Nc4nn[nH]n4)cn3c(=O)c2c1C | 94% | No significant activity | –
O=c1c2cc(-c3ccccc3)sc2nc2ccc(-c3nnn[nH]3)cn12 | 84% | No significant activity | –
Cc1cc2c(=O)n3cc(C#N)ccc3nc2s1 | 88% | – | inhibition in vivo at 5 mg/kg [2]: 100%
CCc1cc2c(=O)n3cc(C#N)ccc3nc2s1 | 13% | No significant activity | –
O=C(Nc1nn[nH]n1)c1ccc2nc3sc(-c4ccccc4)cc3c(=O)n2c1 | 17% | No significant activity | –
Cc1cc2c(=O)n3cc(-c4nnn[nH]4)ccc3nc2s1 | 100% | No significant activity | –
CCCCc1cc2c(=O)n3cc(C(=O)O)ccc3nc2s1 | 52% | – | –
O=C1c2ccccc2S(=O)(=O)c2cc(-c3nn[nH]n3)ccc21 [DOXANTRAZOLE] | – | – | ED50 [9]: 1.5 mg/kg; ED50 [10]: 5 mg/kg
CCCCc1cc2c(=O)n3cc(C(N)=O)ccc3nc2s1 | 25% | No significant activity | –
CCc1cc2c(=O)n3cc(-c4nnn[nH]4)ccc3nc2s1 | 97% | – | inhibition in vivo at 0.5 mg/kg [3]: 38%; inhibition in vivo at 0.1 mg/kg [4]: 56%
COC(=O)c1ccc2nc3scc(C)c3c(=O)n2c1 | 23% | – | –
Cc1cc2c(=O)n3cc(C(=O)Nc4nn[nH]n4)ccc3nc2s1 | 25% | No significant activity | –
